# Assay results gathered from unrelated publications.
# Protocols differ between the studies behind these lines.
# Target: Phosphatidylinositol 3-kinase C2 domain-containing subunit gamma (PIK3C2G, Homo sapiens, UniProt O75747)
SMILES,assay,conditions,endpoint,value
CN1CC(Oc2cnc(C#N)cc2-c2ccn3nc(NC(=O)C4CC4)cc3c2)C1,"enzyme activity, inhibitor",1 µM,inhibition,-6%
Cc1ccc(C(=O)Nc2ccc(CN3CCN(C)CC3)c(C(F)(F)F)c2)cc1C#Cc1cnc2cccnn12,cell-free assay,23.5 nM,remaining signal,85%
COc1cc(Cl)c(C(=O)N[C@@H](CN[C@H]2CC[C@@H](N)CC2)Cc2ccc(C#N)cc2)cc1-c1ccc(CN[C@H](C)c2ccc(C)cc2)o1,"enzyme activity, inhibitor",1 µM,remaining activity,96%
CO[C@H]1CC[C@H](CNc2ccc(S(=O)(=O)NC(=O)c3ccc(N4CCN(CC5=C(c6ccc(Cl)cc6)CC(C)(C)CC5)CC4)cc3Oc3cnc4[nH]ccc4c3)cc2[N+](=O)[O-])CC1,"cell-free assay, competition with immobilised ligand",1 µM,remaining binding,72%
Cc1ccc(NC(=O)c2ccc(C)c(C(F)(F)F)c2)cc1C#Cc1nn(C2CCC(O)CC2)c2ncnc(N)c12 (stereo not shown),cell-free assay,10 µM,remaining signal,98%
Cc1cnc(NC2CCOCC2)nc1-n1cnc(C(=O)NC(CN)c2cc(F)cc(Cl)c2)c1 (stereo not shown),"enzyme activity, inhibitor, radiometric",1 µM,remaining activity,100%
CN(C)CC#Cc1ccc(OCCCc2sc(N3CCc4cccc(C(=O)Nc5nc6ccccc6s5)c4C3)nc2C(=O)O)c(F)c1,"cell-free assay, competition with immobilised ligand",1 µM,remaining binding,100%
C=CC(=O)Nc1cc(Nc2nccc(Nc3cc(Cl)c(F)cc3C(C)(C)O)n2)c(OC)cc1N1CC[C@@H](N(C)C)C1,"enzyme activity, inhibitor",1 µM,inhibition,-3%
Cc1ccc(C(=O)NCc2ccsc2)cc1C#Cc1cn(C(C)C)c2ncnc(N)c12,"enzyme activity, inhibitor",1 µM,activity vs control,86%
O=C(CSc1nc2nccnc2c(=O)n1CCc1ccccc1)Nc1nccs1,"enzyme activity, inhibitor",10 µM,inhibition,76%
Cc1cc(NC(=O)c2cccc3cc(-c4cccc5[nH]nc(N)c45)ccc23)ccc1F,"enzyme activity, inhibitor",0.1 µM,activity vs control,103%
CS(=O)(=O)Nc1cccc(-c2csc(NC(=O)CSc3nc4nccnc4c(=O)n3CCc3ccccc3)n2)c1,"enzyme activity, inhibitor",10 µM,inhibition,16%
Nc1ncnc2occ(-c3ccc(NC(=O)Nc4cc(C(F)(F)F)ccc4F)cc3)c12,cell-free assay,20 µM,remaining signal,93%
